Results reported in ChEMBL document CHEMBL5321232, “Synthesis and biological evaluation of dual MDM2/XIAP inhibitors based on the tetrahydroquinoline scaffold” (Eur J Med Chem, 2023).
Calls of active or inactive are those of the source. The rule behind the calls is not given here.

Legend:
[1] = target: E3 ubiquitin-protein ligase Mdm2 (Homo sapiens) (UniProt Q00987); test: Inhibition of MDM2 in human EU-1 cells assessed as increase in p21 expression upto 1 uM incubated at 8 hrs by Western blot analysis; type: cell-based
Outline: (§1)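 EU-1 cells were treated at the doses and times indicated; for caspase-3, caspase-9 and PARP, 1 μM over a time course. Cells were lysed for 30 min in NaCl/Tris pH 8.0/EDTA/NP-40 buffer with protease inhibitors. Equal protein was run on SDS-PAGE and transferred to nitrocellulose. Membranes were blocked in milk, incubated with primary antibodies for 3 h at room temperature and HRP secondary for 1 h, then developed by ECL.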

[2] = target: E3 ubiquitin-protein ligase Mdm2 (Homo sapiens) (UniProt Q00987); test: Inhibition of MDM2 in human A-375 cells assessed as increase in p53 expression upto 10 uM incubated at 24 hrs by Western blot analysis; type: cell-based
Outline: (§2)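 22Rv1 or A375 cells grown to 80% confluence were exposed for 24 h to 1, 5 or 10 μM compound in DMEM. Cells were lysed in RIPA with protease/phosphatase inhibitors, and 30 μg protein was run on SDS-PAGE/PVDF. Membranes were blocked in 5% milk and probed overnight at 4 °C for p53, c-PARP, MDM2 and GAPDH. Bands detected by HRP/ECL.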

[3] = target: E3 ubiquitin-protein ligase Mdm2 (Homo sapiens) (UniProt Q00987); test: Inhibition of MDM2 in human 22Rv1 cells assessed as increase in p53 expression upto 10 uM incubated at 24 hrs by Western blot analysis; type: cell-based
Outline: as §2, with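 “DMEM. AMG-232 control ran at 100 nM–1 μM.” for “DMEM.”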

MDA-MB-231 = test: Antiproliferative activity against human MDA-MB-231 cells assessed as inhibition of cell growth incubated for 72 hrs by MTS assay; type: functional, cell-based; settings: MDA-MB-231, 72 h
Outline: (§3)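 Cells seeded at 3,000–8,000 per well according to growth rate and incubated overnight. They were then exposed to compounds over 3 nM–100 μM for 72 h, four replicates per concentration. MTS added, 1.5 h in the dark at 37 °C, absorbance read at 490 nm. IC50 normalized to untreated cells and fitted by nonlinear regression.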

CWR22R [4] = test: Antitumor activity against human 22Rv1 cells xenografted in NOD SCID mouse assessed as increase in cleaved caspase3 expression at 60 mg/kg, ip administered for 10 days by immunostaining analysis; type: functional, organism-based; settings: time 10.0 day
Outline: (§4)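 Tumors came from 22Rv1 xenografts in male NSG mice dosed i.p. daily for 10 days. Cryosections (10 μm) were fixed in 4% PFA and permeabilized with 0.25% Triton X-100, then blocked with 10% goat serum. Primary antibodies (1:200) against MDM2, cleaved caspase-3, cleaved PARP or CD31 were applied overnight at 4 °C, followed by fluorescent secondaries (1:1,000, 2 h) and a DAPI counterstain. Fluorescence intensity quantified as mean ± SEM.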

[5] = target: E3 ubiquitin-protein ligase Mdm2 (Homo sapiens) (UniProt Q00987); test: Inhibition of MDM2 in human EU-1 cells assessed as increase in PUMA expression upto 1 uM incubated at 8 hrs by Western blot analysis; type: cell-based; outline: as §1
[6] = Toxicity in NOD SCID mouse assessed as body weight loss at 60 mg/kg, ip administered for 10 days and measured every 3 days; type: organism-based; settings: in vivo, 240 h, time 10 day
Outline: (§5)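 Male humanized NSG mice, 8–9 weeks old, were injected s.c. in the right dorsal flank with 2 million 22Rv1 cells in medium/Matrigel 1:1. After ~14 days (mean tumor ~100 mm3), mice were randomized, n=5/group. Dosing was 60 mg/kg i.p. daily for 10 days in 5% DMSO/65% PEG400/30% saline, or vehicle alone. Caliper volume (a×b2×0.5) and body weight were recorded every 3 days.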

A-375 [7] = test: Antiproliferative activity against human A-375 cells assessed as inhibition of cell growth incubated for 72 hrs by MTS assay; settings: A-375, 72 h
CWR22R [8] = test: Antitumor activity against human 22Rv1 cells xenografted in NOD SCID mouse assessed as disruption of tumor vasculature at 60 mg/kg, ip administered for 10 days by immunostaining analysis; type: functional, organism-based; settings: time 10.0 day; outline: as §4
[9] = target: E3 ubiquitin-protein ligase Mdm2 (Homo sapiens) (UniProt Q00987); test: Inhibition of MDM2 in human EU-1 cells assessed as increase in p53 expression upto 1 uM incubated at 8 hrs by Western blot analysis; type: cell-based; outline: as §1
[10] = target: E3 ubiquitin-protein ligase XIAP (Homo sapiens) (UniProt P98170); test: Inhibition of XIAP in human EU-1 cells assessed as increase in caspase3 at 1 uM incubated upto 24 hrs by Western blot analysis; type: cell-based; outline: as §1
[11] = target: E3 ubiquitin-protein ligase XIAP (Homo sapiens) (UniProt P98170); test: Inhibition of XIAP in human EU-1 cells assessed as increase in caspase-9 at 1 uM incubated upto 24 hrs by Western blot analysis; type: cell-based; outline: as §1
A-375 [12] = test: Inhibition of colony formation in human A-375 cells assessed as reduction in number of clonogenic cells at 1 to 10 uM incubated for 10 days and subsequent media replacement with compound for every 3 days by crystal violet staining based microscopic analysis; type: functional, cell-based; settings: dose 1-10 µM, time 10.0 day
Outline: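 A375 cells in log phase were seeded at 250 per well and incubated 48 h. They were then treated with 1, 5 or 10 μM for 10 days, with medium ± compound changed every 3 days. Colonies were methanol-fixed, stained with 0.5% crystal violet and counted by microscopy. Colony area expressed versus vehicle (100%) as mean ± SEM of three biological replicates.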

CWR22R [13] = test: Antitumor activity against human 22Rv1 cells xenografted in NOD SCID mouse assessed as decrease in MDM2 expression at 60 mg/kg, ip administered for 10 days by immunostaining analysis; type: functional, organism-based; settings: time 10.0 day; outline: as §4
EU-1 [14] = test: Downregulation of MDM2 expression in human EU-1 cells incubated for 8 hrs by Western blot analysis; type: functional, cell-based; settings: dose <= 1.0 µM; outline: as §1
[15] = target: E3 ubiquitin-protein ligase Mdm2 (Homo sapiens) (UniProt Q00987); test: Inhibition of MDM2 in human 22Rv1 cells assessed as increase in PARP expression upto 10 uM incubated at 24 hrs by Western blot analysis; type: cell-based
Outline: as §2, with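 “DMEM. AMG-232 control ran at 100 nM–1 μM.” for “DMEM.”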

CWR22R [16] = test: Antitumor activity against human 22Rv1 cells xenografted in NOD SCID mouse assessed as increase in cleaved PARP expression at 60 mg/kg, ip administered for 10 days by immunostaining analysis; type: functional, organism-based; settings: time 10.0 day; outline: as §4
CWR22R [17] = test: Antiproliferative activity against human 22Rv1 cells assessed as inhibition of cell growth incubated for 72 hrs by MTS assay; type: functional, cell-based; settings: 22Rv1, 72 h; outline: as §3
[18] = target: E3 ubiquitin-protein ligase Mdm2 (Homo sapiens) (UniProt Q00987); test: Inhibition of MDM2 in human A-375 cells assessed as increase in PARP expression upto 10 uM incubated at 24 hrs by Western blot analysis; type: cell-based
Outline: as §2, with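 “DMEM. AMG-232 control ran at 100 nM–1 μM.” for “DMEM.”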

[19] = target: E3 ubiquitin-protein ligase XIAP (Homo sapiens) (UniProt P98170); test: Inhibition of XIAP in human EU-1 cells assessed as increase in PARP at 1 uM incubated upto 24 hrs by Western blot analysis; type: cell-based; outline: as §1
CWR22R [20] = test: Inhibition of colony formation in human 22Rv1 cells assessed as reduction in number of clonogenic cells incubated for 14 days and subsequent media replacement with compound for every 3 days by crystal violet staining based microscopic analysis; type: functional, cell-based; settings: dose 1-10 µM, time 14.0 day
Outline: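 22Rv1 cells in log phase were seeded at 2,000 per well and incubated 72 h. They were then treated with 1, 5 or 10 μM for 14 days, with medium ± compound renewed every 3 days. Colonies were fixed in cold methanol, stained with 0.5% crystal violet and counted microscopically. Run in triplicate; area expressed relative to vehicle (100%) as mean ± SEM of three biological replicates.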

[21] = Antiproliferative activity against human EU-1 cells assessed as inhibition of cell growth incubated for 44 hrs by WST assay; type: functional, cell-based; settings: EU-1, 44 h
Outline: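 Pediatric ALL-derived EU-1 cells grown in RPMI 1640 with 10% FBS, 2 mmol/L L-glutamine and penicillin/streptomycin at 37 °C, 5% CO2. Compounds given at graded concentrations for 44 h. WST (25 μg/well) then added for a further 4 h. OD read at 450 nm against a 620 nm reference, with cell-free wells for background.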

CWR22R [22] = test: Antitumor activity against human 22Rv1 cells xenografted in NOD SCID mouse at 60 mg/kg, ip administered for 10 days and measured every 3 days; type: functional, organism-based; settings: time 10.0 day; outline: as §5
EU-1 [23] = test: Downregulation of MDM2 expression in human EU-1 cells upto 1 uM by Western blot analysis; type: functional, cell-based; settings: time 8.0 hrs, TDE = time-dependent effect; outline: as §1
CWR22R [24] = test: Antitumor activity against human 22Rv1 cells xenografted in NOD SCID mouse assessed as inhibition of tumor growth at 60 mg/kg, ip administered for 10 days and measured every 3 days; type: functional, organism-based; settings: time 10.0 day; outline: as §5

Sequence of E3 ubiquitin-protein ligase Mdm2 (Homo sapiens) (Q00987 whole entry, looked up): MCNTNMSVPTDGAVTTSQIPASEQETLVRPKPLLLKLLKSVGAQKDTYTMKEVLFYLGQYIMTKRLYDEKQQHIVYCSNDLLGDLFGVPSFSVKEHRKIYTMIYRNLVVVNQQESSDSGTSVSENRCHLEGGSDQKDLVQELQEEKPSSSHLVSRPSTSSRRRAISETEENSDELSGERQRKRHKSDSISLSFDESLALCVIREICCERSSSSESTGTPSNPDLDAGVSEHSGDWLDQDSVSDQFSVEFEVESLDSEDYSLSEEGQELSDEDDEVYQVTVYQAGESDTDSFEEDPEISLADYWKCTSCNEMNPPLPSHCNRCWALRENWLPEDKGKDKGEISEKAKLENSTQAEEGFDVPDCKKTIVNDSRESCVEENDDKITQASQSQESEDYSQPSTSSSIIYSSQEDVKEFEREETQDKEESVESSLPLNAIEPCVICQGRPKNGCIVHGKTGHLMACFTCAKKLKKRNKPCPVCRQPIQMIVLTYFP
Sequence of E3 ubiquitin-protein ligase XIAP (Homo sapiens) (P98170 whole entry): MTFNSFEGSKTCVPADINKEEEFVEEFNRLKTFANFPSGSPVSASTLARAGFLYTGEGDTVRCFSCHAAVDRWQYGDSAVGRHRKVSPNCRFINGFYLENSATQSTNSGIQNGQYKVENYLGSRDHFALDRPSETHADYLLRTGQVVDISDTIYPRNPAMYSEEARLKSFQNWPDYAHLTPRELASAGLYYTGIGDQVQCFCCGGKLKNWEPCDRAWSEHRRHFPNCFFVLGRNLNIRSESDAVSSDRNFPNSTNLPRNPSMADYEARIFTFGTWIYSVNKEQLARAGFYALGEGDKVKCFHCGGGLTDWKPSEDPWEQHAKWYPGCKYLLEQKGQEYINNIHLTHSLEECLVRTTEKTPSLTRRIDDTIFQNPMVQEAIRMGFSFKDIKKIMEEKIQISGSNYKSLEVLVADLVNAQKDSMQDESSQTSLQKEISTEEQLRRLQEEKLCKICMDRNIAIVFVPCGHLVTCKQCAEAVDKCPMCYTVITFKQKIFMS

Question: What does the source list for `CC(=O)c1cccc(NS(=O)(=O)c2ccc3c(c2)C2OCCC2C(c2ccc(C(=O)C(C)C)cc2)N3)c1` (stereo not given)?
Answer: inhibition [1]: Active; inhibition [2]: Active; inhibition [3]: Active; IC50 (MDA-MB-231): 1500 nM; Activity (CWR22R [4]): Active; inhibition [5]: Active; Activity [6]: Non-Toxic; IC50 (A-375 [7]): 1000 nM; Activity (CWR22R [8]): Active; inhibition [9]: Active; inhibition [10]: Active; inhibition [11]: Active; inhibition (A-375 [12]): Active; Activity (CWR22R [13]): Active; Activity (EU-1 [14]): Dose-Dependent Effect; inhibition [15]: Active; Activity (CWR22R [16]): Active; IC50 (CWR22R [17]): 5300 nM; inhibition [18]: Active; inhibition [19]: Active; inhibition (CWR22R [20]): Dose-Dependent Effect; IC50 [21]: 200 nM; Activity (CWR22R [22]): Active; Activity (EU-1 [23]): Tde; Activity (CWR22R [24]): Active
